pIC50: −log10 of the molar value. The source made the active and inactive calls. The calls are words filed in the database; no cut-off is given here.
What was measured:
Nucleic Acid [1] = experiment: Binding affinity to human 21-TT G-quadruplex DNA structure assessed as first step association constant by electrospray ionization mass spectrometry; assay type: nucleic-acid assay
Outline: (§1)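 ESI-MS in 150 mM ammonium acetate; DNA 5 μM final (per duplex or quadruplex unit); ligand at drug/DNA ratios 0.5 to 4. Methanol (15%) added just before injection, after binding equilibrium. K1 and K2 for 1:1 and 2:1 complexes, and % bound DNA, taken from relative peak intensities assuming equal response factors. At least three repeats.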

Nucleic Acid [2] = experiment: Binding affinity to human 21-TT G-quadruplex DNA structure assessed as second step association constant by electrospray ionization mass spectrometry; assay type: nucleic-acid assay; outline: as §1
Nucleic Acid [3] = experiment: Binding affinity to human DK66 duplex DNA structure assessed as first step association constant by electrospray ionization mass spectrometry; assay type: nucleic-acid assay; outline: as §1
Nucleic Acid [4] = experiment: Binding affinity to human DK66 duplex DNA structure assessed as second step association constant by electrospray ionization mass spectrometry; assay type: nucleic-acid assay; outline: as §1
Nucleic Acid [5] = experiment: Stabilization of 21-mer human F21T G4-telomeric quadruplex assessed as change in melting temperature at 1 uM by FRET assay; assay type: nucleic-acid assay
Nucleic Acid [6] = experiment: Stabilization of human duplex DNA T-loop assessed as change in melting temperature at 1 uM by FRET assay; assay type: nucleic-acid assay
Nucleic Acid [7] = experiment: Binding affinity to human 21-TT G-quadruplex DNA structure assessed as bound DNA at 5:5 DNA to drug ratio by electrospray ionization mass spectrometry; assay type: nucleic-acid assay; outline: as §1
Nucleic Acid [8] = experiment: Binding affinity to human 21-TT G-quadruplex DNA structure assessed as bound DNA at 5:10 DNA to drug ratio by electrospray ionization mass spectrometry; assay type: nucleic-acid assay; outline: as §1
Nucleic Acid [9] = experiment: Binding affinity to human DK66 duplex DNA structure assessed as bound DNA at 5:5 DNA to drug ratio by electrospray ionization mass spectrometry; assay type: nucleic-acid assay; outline: as §1
Nucleic Acid [10] = experiment: Binding affinity to human DK66 duplex DNA structure assessed as bound DNA at 5:10 DNA to drug ratio by electrospray ionization mass spectrometry; assay type: nucleic-acid assay; outline: as §1
Nucleic Acid [11] = experiment: Binding affinity to human 21-TT G-quadruplex DNA structure at 1:1 DNA to calf thymus DNA ratio by competitive inhibition assay; assay type: nucleic-acid assay; set-up: concentration or dose not given beside the values
Outline: (§2)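 ESI-MS competition: quadruplex DNA and ligand each 5 μM final, plus calf thymus DNA at duplex/quadruplex ratios 1 and 5 (by phosphate concentration), in ammonium acetate. Percentage bound quadruplex and normalized bound quadruplex (N%) measured by mass spectrometry. SD over at least three independent experiments.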

Nucleic Acid [12] = experiment: Binding affinity to human 21-TT G-quadruplex DNA structure at 1:5 DNA to calf thymus DNA ratio by competitive inhibition assay; assay type: nucleic-acid assay; set-up: concentration or dose not given beside the values; outline: as §2
BJ [13] = experiment: Induction of DNA damage response in human BJ cells expressing SV40 early region EHLT assessed as phosphorylation of gamma H2AX at 0.25 uM after 24 hrs by immunofluorescence method; assay type: functional, cell-based
Outline: (§3)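 BJ-EHLT and BJ-hTERT fibroblasts exposed to a range of concentrations for 24 h. Fixed in 2% formaldehyde, permeabilized in 0.25% Triton X-100, immunostained for γ-H2AX and 53BP1. Percentage of positive cells scored. Three independent experiments, SD.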

BJ [14] = experiment: Induction of DNA damage response in human BJ cells expressing SV40 early region EHLT assessed as phosphorylation of […] after 24 hrs by immunofluorescence method; assay type: functional, cell-based; outline: as §3
BJ [15] = experiment: Antiproliferative activity against human BJ cells expressing SV40 early region EHLT at 0.5 uM after 24 hrs by Coulter counter method; assay type: functional, cell-based
Outline: (§4)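 Cells seeded at 5 ×10^4 per dish; compounds freshly dissolved and added to the medium 24 h after plating, at 0.5 μM or 3 μM (3 μM only for one derivative). Cell number by Coulter counting and viability by trypan blue exclusion daily, day 1 to day 8. Growth inhibition of treated vs untreated cells calculated at days 2, 4, 6 and 8. Representative experiments in quintuplicate, SD shown.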

BJ [16] = experiment: Growth inhibition of human BJ cells expressing SV40 early region EHLT at 0.5 uM on day 8 by trypan blue assay; assay type: functional; settings: 192 h, read-out: GI; outline: as §4
BJ [17] = experiment: Antiproliferative activity against human BJ cells expressing TERT at 0.5 uM after 2 to 8 days by trypan blue assay; assay type: cell-based; outline: as §4
BJ [18] = experiment: Cell cycle arrest in human BJ cells expressing TERT assessed as accumulation at G0/G1 stage at 0.5 uM after 24 hrs by propidium iodide staining based flow cytometry (reference value: 61%); assay type: ADME
BJ [19] = experiment: Cell cycle arrest in human BJ cells expressing TERT assessed as accumulation at S stage at 0.5 uM after 24 hrs by propidium iodide staining based flow cytometry (reference value: 21%); assay type: ADME
BJ [20] = experiment: Cell cycle arrest in human BJ cells expressing TERT assessed as accumulation at G2/M stage at 0.5 uM after 24 hrs by propidium iodide staining based flow cytometry (reference value: 17%); assay type: ADME
BJ [21] = experiment: Cell cycle arrest in human BJ cells expressing TERT assessed as accumulation at G0/G1 stage at 0.5 uM after 48 hrs by propidium iodide staining based flow cytometry (reference value: 80%); assay type: ADME
BJ [22] = experiment: Cell cycle arrest in human BJ cells expressing TERT assessed as accumulation at S stage at 0.5 uM after 48 hrs by propidium iodide staining based flow cytometry (reference value: 12%); assay type: ADME
BJ [23] = experiment: Cell cycle arrest in human BJ cells expressing TERT assessed as accumulation at G2/M stage at 0.5 uM after 48 hrs by propidium iodide staining based flow cytometry (reference value: 6%); assay type: ADME
BJ [24] = experiment: Cell cycle arrest in human BJ cells expressing TERT assessed as accumulation at G0/G1 stage at 0.5 uM after 72 hrs by propidium iodide staining based flow cytometry (reference value: 83%); assay type: ADME
BJ [25] = experiment: Cell cycle arrest in human BJ cells expressing TERT assessed as accumulation at S stage at 0.5 uM after 72 hrs by propidium iodide staining based flow cytometry (reference value: 10%); assay type: ADME
BJ [26] = experiment: Cell cycle arrest in human BJ cells expressing TERT assessed as accumulation at G2/M stage at 0.5 uM after 72 hrs by propidium iodide staining based flow cytometry (reference value: 5%); assay type: ADME
BJ [27] = experiment: Cell cycle arrest in human BJ cells expressing TERT assessed as accumulation at G0/G1 stage at 0.5 uM after 96 hrs by propidium iodide staining based flow cytometry (reference value: 86%); assay type: ADME
BJ [28] = experiment: Cell cycle arrest in human BJ cells expressing TERT assessed as accumulation at S stage at 0.5 uM after 96 hrs by propidium iodide staining based flow cytometry (reference value: 9%); assay type: ADME
BJ [29] = experiment: Cell cycle arrest in human BJ cells expressing TERT assessed as accumulation at G2/M stage at 0.5 uM after 96 hrs by propidium iodide staining based flow cytometry (reference value: 4%); assay type: ADME
[30] = biological target: Telomerase reverse transcriptase (Homo sapiens, UniProt O14746); experiment: Inhibition of human Telomerase activity in cell free system by TRAP assay
Outline: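 Cell-free TRAP: protein extract incubated with compound at 1 to 50 μM so telomerase elongates the substrate oligonucleotide. Before PCR, phenol/chloroform/isoamyl-alcohol (50:49:1) extraction removes the ligand and DNA is precipitated overnight at -20 °C. Amplification uses a 36 bp ITAS; products are resolved on 12% PAGE and stained with SYBR Green. Signals are corrected by the no-extract control and normalized to untreated, giving dose-response IC50. Mean of three experiments.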

BJ [31] = experiment: Induction of DNA damage response in human BJ cells expressing human TERT assessed as phosphorylation of gamma H2AX after 24 hrs by immunofluorescence; assay type: functional, cell-based; outline: as §3
BJ [32] = experiment: Induction of DNA damage response in human BJ cells expressing human TERT assessed as phosphorylation of […] after 24 hrs by immunofluorescence; assay type: functional, cell-based; outline: as §3
Nucleic Acid [33] = experiment: Binding affinity to human DK66 duplex DNA structure assessed as bound DNA at 5:20 DNA to drug ratio by electrospray ionization mass spectrometry; assay type: nucleic-acid assay; outline: as §1

Telomerase reverse transcriptase, sequence (O14746 whole entry): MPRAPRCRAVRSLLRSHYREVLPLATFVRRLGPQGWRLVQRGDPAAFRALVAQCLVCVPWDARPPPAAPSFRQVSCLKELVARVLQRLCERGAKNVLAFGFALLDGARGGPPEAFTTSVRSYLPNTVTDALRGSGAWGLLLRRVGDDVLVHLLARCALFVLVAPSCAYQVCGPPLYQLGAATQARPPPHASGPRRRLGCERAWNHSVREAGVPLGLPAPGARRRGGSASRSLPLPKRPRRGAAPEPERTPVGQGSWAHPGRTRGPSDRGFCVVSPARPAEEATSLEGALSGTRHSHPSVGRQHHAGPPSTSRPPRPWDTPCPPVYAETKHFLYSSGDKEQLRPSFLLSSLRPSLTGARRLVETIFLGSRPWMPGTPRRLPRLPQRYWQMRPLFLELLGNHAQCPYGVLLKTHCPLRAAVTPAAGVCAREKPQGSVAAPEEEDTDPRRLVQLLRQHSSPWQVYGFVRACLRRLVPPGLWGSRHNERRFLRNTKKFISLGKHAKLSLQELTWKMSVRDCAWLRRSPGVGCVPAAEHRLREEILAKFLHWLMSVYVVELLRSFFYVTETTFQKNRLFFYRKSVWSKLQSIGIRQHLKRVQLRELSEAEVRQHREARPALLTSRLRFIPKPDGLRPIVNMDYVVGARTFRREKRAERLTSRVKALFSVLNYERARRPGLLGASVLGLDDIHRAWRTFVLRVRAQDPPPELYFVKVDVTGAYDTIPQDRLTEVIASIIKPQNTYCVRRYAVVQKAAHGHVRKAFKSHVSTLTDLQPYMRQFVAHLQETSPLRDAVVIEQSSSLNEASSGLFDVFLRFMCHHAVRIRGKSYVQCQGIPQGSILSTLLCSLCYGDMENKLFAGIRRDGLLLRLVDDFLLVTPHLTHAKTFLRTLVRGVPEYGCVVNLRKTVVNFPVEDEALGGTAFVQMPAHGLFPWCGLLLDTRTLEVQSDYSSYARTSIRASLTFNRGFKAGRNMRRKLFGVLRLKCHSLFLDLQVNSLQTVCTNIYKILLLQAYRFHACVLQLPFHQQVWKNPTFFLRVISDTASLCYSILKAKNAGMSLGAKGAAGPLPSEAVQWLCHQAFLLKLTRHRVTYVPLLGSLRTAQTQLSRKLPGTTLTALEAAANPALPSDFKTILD

CN(C)CCCN1CCN(c2cc3c4c(ccc5c6ccc7c8c(ccc(c2c45)c86)C(=O)N(CCN2CCCCC2)C7=O)C(=O)N(CCN2CCCCC2)C3=O)CC1
log Ks (Nucleic Acid [1]): 5.5
log Ks (Nucleic Acid [2]): 5
log Ks (Nucleic Acid [3]): 5.4
log Ks (Nucleic Acid [4]): 4.9
ΔTm (Nucleic Acid [5]): 35.5 °C
ΔTm (Nucleic Acid [6]): 2.3 °C
Activity (Nucleic Acid [7]): 48%
Activity (Nucleic Acid [8]): 76%
Activity (Nucleic Acid [9]): 43%
Activity (Nucleic Acid [10]): 66%
Activity (Nucleic Acid [11]): 46%
Activity (Nucleic Acid [12]): 32%
Activity (BJ [13]): Active
Activity (BJ [14]): Active
Activity (BJ [15]; TDE = time-dependent effect, in the assay text read “after 2 to 8 days” for “after 24 hrs”): tde
inhibition of growth at 0.5 µM (BJ [16]): 50%
Activity (BJ [17]): Toxic
Activity (BJ [18]): 42%
Activity (BJ [19]): 3.8%
Activity (BJ [20]): 54.2%
Activity (BJ [21]): 35.4%
Activity (BJ [22]): 3.5%
Activity (BJ [23]): 61.1%
Activity (BJ [24]): 34.7%
Activity (BJ [25]): 7.3%
Activity (BJ [26]): 58%
Activity (BJ [27]): 38.2%
Activity (BJ [28]): 7.6%
Activity (BJ [29]): 54.2%
pIC50 [30]: 5.52
Activity (BJ [31]): Dose-dependent effect
Activity (BJ [32]): Dose-dependent effect

CN1CCN(c2cc3c4c(ccc5c6c(N7CCN(C)CC7)cc7c8c(ccc(c2c45)c86)C(=O)N(CCN2CCCCC2)C7=O)C(=O)N(CCN2CCCCC2)C3=O)CC1
log Ks (Nucleic Acid [1]): 5.4
log Ks (Nucleic Acid [2]): 5.6
log Ks (Nucleic Acid [3]): 4.9
log Ks (Nucleic Acid [4]): 4.2
ΔTm (Nucleic Acid [5]): 27.4 °C
ΔTm (Nucleic Acid [6]): 2.9 °C
Activity (Nucleic Acid [7]): 45%
Activity (Nucleic Acid [8]): 77%
Activity (Nucleic Acid [9]): 27%
Activity (Nucleic Acid [10]): 44%
Activity (Nucleic Acid [11]): 40%
Activity (Nucleic Acid [12]): 22%
Activity (BJ [13]): Active
Activity (BJ [14]): Active
Activity (BJ [15]; in the assay text read “after 2 to 8 days” for “after 24 hrs”, TDE = time-dependent effect): tde
inhibition of growth at 0.5 µM (BJ [16]): 50%
Activity (BJ [17]): Toxic
Activity (BJ [18]): 35.1%
Activity (BJ [19]): 13.9%
Activity (BJ [20]): 51%
Activity (BJ [21]): 39.8%
Activity (BJ [22]): 5%
Activity (BJ [23]): 55.2%
Activity (BJ [24]): 35.2%
Activity (BJ [25]): 6.6%
Activity (BJ [26]): 58.2%
Activity (BJ [27]): 33.1%
Activity (BJ [28]): 6.5%
Activity (BJ [29]): 60.4%
pIC50 [30]: 5.00
Activity (BJ [31]): Dose-dependent effect
Activity (BJ [32]): Dose-dependent effect

O=C1c2ccc3c4c(N5CCCCC5)cc5c6c(cc(N7CCCCC7)c(c7ccc(c2c37)C(=O)N1CCOCCN1CCCCC1)c64)C(=O)N(CCOCCN1CCCCC1)C5=O
log Ks (Nucleic Acid [1]): 4.8
log Ks (Nucleic Acid [2]): 4.8
log Ks (Nucleic Acid [3]): 3.8
ΔTm (Nucleic Acid [5]): 13.1 °C
ΔTm (Nucleic Acid [6]): 0.1 °C
Activity (Nucleic Acid [7]): 20%
Activity (Nucleic Acid [8]): 30%
Activity (Nucleic Acid [33]): 11%

CN(C)CCOCCN1C(=O)c2ccc3c4c(N5CCCCC5)cc5c6c(ccc(c7c(N8CCCCC8)cc(c2c37)C1=O)c64)C(=O)N(CCOCCN(C)C)C5=O
log Ks (Nucleic Acid [1]): 4.6
log Ks (Nucleic Acid [2]): 4.9
log Ks (Nucleic Acid [3]): 4
ΔTm (Nucleic Acid [5]): 16.6 °C
ΔTm (Nucleic Acid [6]): 0.9 °C
Activity (Nucleic Acid [7]): 22.5%
Activity (Nucleic Acid [8]): 30%
Activity (Nucleic Acid [33]): 16%

Source: ChEMBL document CHEMBL1687886, “N-cyclic bay-substituted perylene G-quadruplex ligands have selective antiproliferative effects on cancer cells and induce telomere damage” (J Med Chem, 2011)
